Values after ≈ are worked out from the molar mass of the structure shown.
Key:
Format in all cases: functional
[1] = tested on: Staphylococcus aureus; experiment: Antibacterial activity against beta-lactamase positive SCCmec type 3 methicillin-resistant Staphylococcus aureus isolate 12662 by broth microdilution method
Summary of the method: (§1)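 MIC by broth microdilution in cation-adjusted Mueller-Hinton broth per CLSI recommendations. The isolates were mecA-positive MRSA, SCCmec-typed mainly by multiplex PCR. Every isolate was beta-lactamase positive by whole-cell nitrocefin hydrolysis.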

[2] = tested on: Staphylococcus aureus; experiment: Induction of mecA gene expression in beta-lactamase positive SCCmec type 3 methicillin-resistant Staphylococcus aureus isolate 12597 at MIC after 1 hr by multiplex PCR method
[3] = tested on: Staphylococcus aureus; experiment: Induction of mecA gene expression in beta-lactamase positive SCCmec type 3 methicillin-resistant Staphylococcus aureus isolate 14567 at MIC after 1 hr by multiplex PCR method
[4] = tested on: Staphylococcus aureus; experiment: Antibacterial activity against beta-lactamase positive SCCmec type 4a methicillin-resistant Staphylococcus aureus isolate 14145 by broth microdilution method; summary of the method: as §1
[5] = tested on: Staphylococcus aureus; experiment: Antibacterial activity against beta-lactamase positive SCCmec type nontypeable methicillin-resistant Staphylococcus aureus isolate 17329 by broth microdilution method; summary of the method: as §1
[6] = tested on: Staphylococcus aureus; experiment: Antibacterial activity against beta-lactamase positive SCCmec type 5 methicillin-resistant Staphylococcus aureus isolate 12868 by broth microdilution method; summary of the method: as §1
[7] = tested on: Staphylococcus aureus; experiment: Induction of mecA gene expression in beta-lactamase positive SCCmec type 4a methicillin-resistant Staphylococcus aureus isolate 14145 at MIC after 1 hr by multiplex PCR method
[8] = tested on: Staphylococcus aureus; experiment: Induction of mecA gene expression in beta-lactamase positive SCCmec type 3 methicillin-resistant Staphylococcus aureus isolate 12662 at MIC after 1 hr by multiplex PCR method
[9] = tested on: Staphylococcus aureus; experiment: Induction of mecA gene expression in beta-lactamase positive SCCmec type 2 methicillin-resistant Staphylococcus aureus isolate 15855 at MIC after 1 hr by multiplex PCR method
[10] = tested on: Staphylococcus aureus; experiment: Antibacterial activity against beta-lactamase positive SCCmec type 2 methicillin-resistant Staphylococcus aureus isolate 17256 by broth microdilution method; summary of the method: as §1
[11] = tested on: Staphylococcus aureus; experiment: Induction of mecA gene expression in beta-lactamase positive SCCmec type 2 methicillin-resistant Staphylococcus aureus isolate 11521 at MIC after 1 hr by multiplex PCR method
[12] = tested on: Staphylococcus aureus; experiment: Induction of mecA gene expression in beta-lactamase positive SCCmec type 2 methicillin-resistant Staphylococcus aureus isolate 11218 at MIC after 1 hr by multiplex PCR method
[13] = tested on: Staphylococcus aureus; experiment: Induction of mecA gene expression in beta-lactamase positive SCCmec type 4a methicillin-resistant Staphylococcus aureus isolate 11617 at MIC after 1 hr by multiplex PCR method
[14] = tested on: Staphylococcus aureus; experiment: Antibacterial activity against beta-lactamase positive SCCmec type 2 methicillin-resistant Staphylococcus aureus isolate 11521 by broth microdilution method; summary of the method: as §1
[15] = tested on: Staphylococcus aureus; experiment: Antibacterial activity against beta-lactamase positive SCCmec type 4a methicillin-resistant Staphylococcus aureus isolate 12639 by broth microdilution method; summary of the method: as §1
[16] = tested on: Staphylococcus aureus; experiment: Induction of mecA gene expression in beta-lactamase positive SCCmec type 1 methicillin-resistant Staphylococcus aureus isolate 12575 at MIC after 1 hr by multiplex PCR method
[17] = tested on: Staphylococcus aureus; experiment: Antibacterial activity against beta-lactamase positive SCCmec type 4a methicillin-resistant Staphylococcus aureus isolate 11617 by broth microdilution method; summary of the method: as §1
[18] = tested on: Staphylococcus aureus; experiment: Antibacterial activity against beta-lactamase positive SCCmec type 2 methicillin-resistant Staphylococcus aureus isolate 11218 by broth microdilution method; summary of the method: as §1
[19] = tested on: Staphylococcus aureus; experiment: Induction of mecA gene expression in beta-lactamase positive SCCmec type 2 methicillin-resistant Staphylococcus aureus isolate 17256 at MIC after 1 hr by multiplex PCR method
[20] = tested on: Staphylococcus aureus; experiment: Induction of mecA gene expression in beta-lactamase positive SCCmec type 1 methicillin-resistant Staphylococcus aureus isolate 12192 at MIC after 1 hr by multiplex PCR method
[21] = tested on: Staphylococcus aureus; experiment: Antibacterial activity against beta-lactamase positive SCCmec type 3 methicillin-resistant Staphylococcus aureus isolate 12597 by broth microdilution method; summary of the method: as §1
[22] = tested on: Staphylococcus aureus; experiment: Induction of mecA gene expression in beta-lactamase positive SCCmec type 4a methicillin-resistant Staphylococcus aureus isolate 14154 at MIC after 1 hr by multiplex PCR method
[23] = tested on: Staphylococcus aureus; experiment: Antibacterial activity against beta-lactamase positive SCCmec type 1 methicillin-resistant Staphylococcus aureus isolate 12192 by broth microdilution method; summary of the method: as §1
[24] = tested on: Staphylococcus aureus; experiment: Induction of mecA gene expression in beta-lactamase positive SCCmec type nontypeable methicillin-resistant Staphylococcus aureus isolate 17329 at MIC after 1 hr by multiplex PCR method
[25] = tested on: Staphylococcus aureus; experiment: Antibacterial activity against beta-lactamase positive SCCmec type 3 methicillin-resistant Staphylococcus aureus isolate 14567 by broth microdilution method; summary of the method: as §1
[26] = tested on: Staphylococcus aureus; experiment: Antibacterial activity against beta-lactamase positive SCCmec type 4a methicillin-resistant Staphylococcus aureus isolate 14154 by broth microdilution method; summary of the method: as §1
[27] = tested on: Staphylococcus aureus; experiment: Antibacterial activity against beta-lactamase positive SCCmec type 2 methicillin-resistant Staphylococcus aureus isolate 15855 by broth microdilution method; summary of the method: as §1
[28] = tested on: Staphylococcus aureus; experiment: Antibacterial activity against beta-lactamase positive SCCmec type 1 methicillin-resistant Staphylococcus aureus isolate 11631 by broth microdilution method; summary of the method: as §1
[29] = tested on: Staphylococcus aureus; experiment: Antibacterial activity against beta-lactamase positive SCCmec type 3 methicillin-resistant Staphylococcus aureus isolate 12617 by broth microdilution method; summary of the method: as §1
[30] = tested on: Staphylococcus aureus; experiment: Antibacterial activity against beta-lactamase positive SCCmec type 2 methicillin-resistant Staphylococcus aureus isolate 17357 by broth microdilution method; summary of the method: as §1
[31] = tested on: Staphylococcus aureus; experiment: Induction of mecA gene expression in beta-lactamase positive SCCmec type 4a methicillin-resistant Staphylococcus aureus isolate 12639 at MIC after 1 hr by multiplex PCR method
[32] = tested on: Staphylococcus aureus; experiment: Induction of mecA gene expression in beta-lactamase positive SCCmec type 2 methicillin-resistant Staphylococcus aureus isolate 17357 at MIC after 1 hr by multiplex PCR method
[33] = tested on: Staphylococcus aureus; experiment: Induction of mecA gene expression in beta-lactamase positive SCCmec type 1 methicillin-resistant Staphylococcus aureus isolate 11631 at MIC after 1 hr by multiplex PCR method
[34] = tested on: Staphylococcus aureus; experiment: Antibacterial activity against beta-lactamase positive SCCmec type 1 methicillin-resistant Staphylococcus aureus isolate 12575 by broth microdilution method; summary of the method: as §1
[35] = tested on: Staphylococcus aureus; experiment: Induction of mecA gene expression in beta-lactamase positive SCCmec type 3 methicillin-resistant Staphylococcus aureus isolate 12617 at MIC after 1 hr by multiplex PCR method
[36] = tested on: Staphylococcus aureus; experiment: Induction of mecA gene expression in beta-lactamase positive SCCmec type 5 methicillin-resistant Staphylococcus aureus isolate 12868 at MIC after 1 hr by multiplex PCR method

Nc1nc(/C(=N/O)C(=O)N[C@@H]2C(=O)N3C(C(=O)O)=C(/C=C4\CCN([C@@H]5CCNC5)C4=O)CS[C@H]23)ns1 [CEFTOBIPROLE]
MIC [1]: 0.5 µg/mL (≈ 0.935 µM) | fold change (FC) [2]: 24 | fold change (FC) [3]: 27 | MIC [4]: 1 µg/mL (≈ 1.87 µM) | MIC [5]: 4 µg/mL (≈ 7.48 µM) | MIC [6]: 0.5 µg/mL (≈ 0.935 µM) | fold change (FC) [7]: 14 | fold change (FC) [8]: 22 | fold change (FC) [9]: 57 | MIC [10]: 4 µg/mL (≈ 7.48 µM) | fold change (FC) [11]: 49 | fold change (FC) [12]: 3 | fold change (FC) [13]: 30 | MIC [14]: 0.5 µg/mL (≈ 0.935 µM) | MIC [15]: 0.5 µg/mL (≈ 0.935 µM) | fold change (FC) [16]: 52 | MIC [17]: 0.5 µg/mL (≈ 0.935 µM) | MIC [18]: 0.5 µg/mL (≈ 0.935 µM) | fold change (FC) [19]: 3 | fold change (FC) [20]: 53 | MIC [21]: 2 µg/mL (≈ 3.74 µM) | fold change (FC) [22]: 20 | MIC [23]: 2 µg/mL (≈ 3.74 µM) | fold change (FC) [24]: 4 | MIC [25]: 2 µg/mL (≈ 3.74 µM) | MIC [26]: 1 µg/mL (≈ 1.87 µM) | MIC [27]: 1 µg/mL (≈ 1.87 µM) | MIC [28]: 2 µg/mL (≈ 3.74 µM) | MIC [29]: 2 µg/mL (≈ 3.74 µM) | MIC [30]: 4 µg/mL (≈ 7.48 µM) | fold change (FC) [31]: 5 | fold change (FC) [32]: 3 | fold change (FC) [33]: 65 | MIC [34]: 2 µg/mL (≈ 3.74 µM) | fold change (FC) [35]: 38 | fold change (FC) [36]: 20

Cc1onc(-c2ccccc2)c1C(=O)N[C@@H]1C(=O)N2[C@@H]1SC(C)(C)[C@@H]2C(=O)O [OXACILLIN]
MIC [1]: 256 µg/mL (≈ 638 µM) | fold change (FC) [2]: 31 | fold change (FC) [3]: 27 | MIC [4]: 16 µg/mL (≈ 39.9 µM) | MIC [5]: 256 µg/mL (≈ 638 µM) | MIC [6]: 4 µg/mL (≈ 9.96 µM) | fold change (FC) [7]: 5 | fold change (FC) [8]: 18 | fold change (FC) [9]: 25 | MIC [10]: 256 µg/mL (≈ 638 µM) | fold change (FC) [11]: 13 | fold change (FC) [12]: 3 | fold change (FC) [13]: 5 | MIC [14]: 256 µg/mL (≈ 638 µM) | MIC [15]: 64 µg/mL (≈ 159 µM) | fold change (FC) [16]: 69 | MIC [17]: 8 µg/mL (≈ 19.9 µM) | MIC [18]: 32 µg/mL (≈ 79.7 µM) | fold change (FC) [19]: 4 | fold change (FC) [20]: 41 | MIC [21]: > 256 µg/mL | fold change (FC) [22]: 6 | MIC [23]: > 256 µg/mL | fold change (FC) [24]: 50 | MIC [25]: 256 µg/mL (≈ 638 µM) | MIC [26]: 16 µg/mL (≈ 39.9 µM) | MIC [27]: 256 µg/mL (≈ 638 µM) | MIC [28]: > 256 µg/mL | MIC [29]: > 256 µg/mL | MIC [30]: > 256 µg/mL | fold change (FC) [31]: 2 | fold change (FC) [32]: 15 | fold change (FC) [33]: 66 | MIC [34]: > 256 µg/mL | fold change (FC) [35]: 50 | fold change (FC) [36]: 2

Reference: ChEMBL document CHEMBL1240365, “Effects of ceftobiprole and oxacillin on mecA expression in methicillin-resistant Staphylococcus aureus clinical isolates” (2010)
